How the values were obtained:
Settings in all cases: stereoisomer not certain
[1] = target: T1, OR52I1 (Homo sapiens) (UniProt Q8NGK6)
T1 sequence (whole entry): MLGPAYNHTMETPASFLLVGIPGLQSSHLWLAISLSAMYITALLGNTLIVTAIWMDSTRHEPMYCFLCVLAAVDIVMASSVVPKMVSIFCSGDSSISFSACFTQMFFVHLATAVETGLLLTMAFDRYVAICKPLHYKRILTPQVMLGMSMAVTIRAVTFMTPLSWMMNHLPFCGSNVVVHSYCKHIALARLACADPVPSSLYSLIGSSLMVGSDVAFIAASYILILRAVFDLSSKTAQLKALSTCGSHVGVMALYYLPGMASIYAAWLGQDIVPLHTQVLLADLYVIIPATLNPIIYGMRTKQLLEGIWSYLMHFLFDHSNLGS
Method in brief: (§1)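 Assay methods differ from source to source, frequently being transient luciferase assays in mammalian cell lines. For each receptor–molecule pair, the label responsive (active) applies when the original authors judged the measured signal statistically different from baseline, and non-responsive (inactive) applies otherwise.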

[2] = target: T2, OR52I2 (Homo sapiens) (UniProt Q8NH67)
T2 sequence (whole entry): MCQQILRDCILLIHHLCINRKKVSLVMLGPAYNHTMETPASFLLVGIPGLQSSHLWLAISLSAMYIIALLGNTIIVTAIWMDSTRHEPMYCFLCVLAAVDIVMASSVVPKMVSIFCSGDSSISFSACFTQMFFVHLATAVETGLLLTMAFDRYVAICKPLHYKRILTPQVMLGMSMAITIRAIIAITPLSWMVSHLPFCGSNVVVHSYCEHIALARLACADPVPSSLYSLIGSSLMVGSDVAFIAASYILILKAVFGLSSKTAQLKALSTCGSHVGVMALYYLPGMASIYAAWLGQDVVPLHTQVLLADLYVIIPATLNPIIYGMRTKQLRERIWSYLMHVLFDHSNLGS
Method in brief: as §1

[3] = target: OR52J3 (Homo sapiens) (UniProt Q8NH60)
Method in brief: as §1

[4] = target: T3, OR52K1 (Homo sapiens) (UniProt Q8NGK4)
T3 sequence (whole entry): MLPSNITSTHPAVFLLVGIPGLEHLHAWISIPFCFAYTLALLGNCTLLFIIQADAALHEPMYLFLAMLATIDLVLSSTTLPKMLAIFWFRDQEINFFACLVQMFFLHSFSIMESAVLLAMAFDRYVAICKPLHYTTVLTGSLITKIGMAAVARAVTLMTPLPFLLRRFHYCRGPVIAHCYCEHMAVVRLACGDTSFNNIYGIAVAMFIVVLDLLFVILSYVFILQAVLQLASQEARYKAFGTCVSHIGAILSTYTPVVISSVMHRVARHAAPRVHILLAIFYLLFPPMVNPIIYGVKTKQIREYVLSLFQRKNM
Method in brief: as §1

[5] = target: T4, OR52K2 (Homo sapiens) (UniProt Q8NGK3)
T4 sequence (whole entry): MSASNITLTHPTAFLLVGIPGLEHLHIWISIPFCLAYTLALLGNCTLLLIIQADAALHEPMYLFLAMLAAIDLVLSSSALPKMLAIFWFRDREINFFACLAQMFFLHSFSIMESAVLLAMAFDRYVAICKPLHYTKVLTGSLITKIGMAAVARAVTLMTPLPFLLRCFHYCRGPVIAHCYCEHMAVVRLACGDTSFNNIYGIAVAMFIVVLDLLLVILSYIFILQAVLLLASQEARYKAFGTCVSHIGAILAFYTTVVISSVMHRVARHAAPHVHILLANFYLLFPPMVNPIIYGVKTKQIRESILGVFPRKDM
Method in brief: as §1

[6] = target: T5, OR52L1 (Homo sapiens) (UniProt Q8NGH7)
T5 sequence (whole entry): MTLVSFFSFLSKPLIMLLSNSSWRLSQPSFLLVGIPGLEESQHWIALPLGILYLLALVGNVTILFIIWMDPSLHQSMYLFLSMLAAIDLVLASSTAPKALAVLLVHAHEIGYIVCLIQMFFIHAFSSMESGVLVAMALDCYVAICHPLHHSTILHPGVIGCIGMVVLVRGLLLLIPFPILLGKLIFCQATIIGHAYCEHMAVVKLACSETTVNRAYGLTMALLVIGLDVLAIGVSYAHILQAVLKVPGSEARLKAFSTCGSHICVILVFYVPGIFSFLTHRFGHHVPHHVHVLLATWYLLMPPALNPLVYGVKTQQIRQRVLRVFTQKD
Method in brief: as §1

[7] = target: T6, OR52M1 (Homo sapiens) (UniProt Q8NGK5)
T6 sequence (whole entry): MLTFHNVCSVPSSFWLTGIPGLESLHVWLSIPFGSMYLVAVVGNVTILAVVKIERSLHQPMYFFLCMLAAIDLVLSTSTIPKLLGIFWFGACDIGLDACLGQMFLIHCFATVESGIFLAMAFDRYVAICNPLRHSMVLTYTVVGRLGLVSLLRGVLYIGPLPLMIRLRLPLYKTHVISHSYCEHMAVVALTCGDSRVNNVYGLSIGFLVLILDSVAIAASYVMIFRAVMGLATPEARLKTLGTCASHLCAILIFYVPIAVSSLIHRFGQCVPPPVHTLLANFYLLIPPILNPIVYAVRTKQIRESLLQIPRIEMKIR
Method in brief: as §1

[8] = target: T7, OR52N1 (Homo sapiens) (UniProt Q8NH53)
T7 sequence (whole entry): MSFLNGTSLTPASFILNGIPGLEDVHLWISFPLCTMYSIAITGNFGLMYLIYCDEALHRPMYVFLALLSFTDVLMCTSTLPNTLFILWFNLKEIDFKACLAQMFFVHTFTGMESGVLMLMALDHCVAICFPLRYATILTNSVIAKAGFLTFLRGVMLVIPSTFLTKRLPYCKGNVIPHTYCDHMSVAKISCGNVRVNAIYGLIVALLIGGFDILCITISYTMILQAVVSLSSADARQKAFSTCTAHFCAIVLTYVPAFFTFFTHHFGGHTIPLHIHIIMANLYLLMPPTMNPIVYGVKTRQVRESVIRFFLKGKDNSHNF
Method in brief: as §1

[9] = target: T8, OR52N2 (Homo sapiens) (UniProt Q8NGI0)
T8 sequence (whole entry): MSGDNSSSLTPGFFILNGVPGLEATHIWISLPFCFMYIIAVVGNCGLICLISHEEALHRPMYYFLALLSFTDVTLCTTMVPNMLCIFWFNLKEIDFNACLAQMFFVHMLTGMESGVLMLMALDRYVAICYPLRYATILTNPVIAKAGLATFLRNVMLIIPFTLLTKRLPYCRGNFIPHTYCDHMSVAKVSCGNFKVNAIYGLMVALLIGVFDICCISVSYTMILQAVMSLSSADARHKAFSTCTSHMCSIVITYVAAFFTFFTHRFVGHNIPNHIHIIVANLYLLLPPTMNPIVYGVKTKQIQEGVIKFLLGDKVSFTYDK
Method in brief: as §1

[10] = target: T9, OR52N4 (Homo sapiens) (UniProt Q8NGI2)
T9 sequence (whole entry): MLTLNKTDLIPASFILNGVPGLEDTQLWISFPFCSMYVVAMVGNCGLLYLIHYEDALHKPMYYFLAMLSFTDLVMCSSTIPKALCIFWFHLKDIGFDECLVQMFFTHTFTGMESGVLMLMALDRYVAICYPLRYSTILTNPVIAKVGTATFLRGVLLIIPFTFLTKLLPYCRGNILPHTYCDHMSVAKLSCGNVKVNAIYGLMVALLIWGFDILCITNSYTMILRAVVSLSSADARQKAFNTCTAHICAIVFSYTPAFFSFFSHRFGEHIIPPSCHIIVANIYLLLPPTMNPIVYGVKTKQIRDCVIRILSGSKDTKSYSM
Method in brief: as §1

[11] = target: T10, OR52N5 (Homo sapiens) (UniProt Q8NH56)
T10 sequence (whole entry): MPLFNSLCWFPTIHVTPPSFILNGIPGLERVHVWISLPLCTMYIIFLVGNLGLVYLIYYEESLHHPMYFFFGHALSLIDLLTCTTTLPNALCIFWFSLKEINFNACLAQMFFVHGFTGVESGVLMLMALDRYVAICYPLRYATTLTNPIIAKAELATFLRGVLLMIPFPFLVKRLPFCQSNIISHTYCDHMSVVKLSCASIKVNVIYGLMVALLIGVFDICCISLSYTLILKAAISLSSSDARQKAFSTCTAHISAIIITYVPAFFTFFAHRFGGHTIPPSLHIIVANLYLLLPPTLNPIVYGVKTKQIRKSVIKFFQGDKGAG
Method in brief: as §1

[12] = target: T11, OR52R1 (Homo sapiens) (UniProt Q8NGF1)
T11 sequence (whole entry): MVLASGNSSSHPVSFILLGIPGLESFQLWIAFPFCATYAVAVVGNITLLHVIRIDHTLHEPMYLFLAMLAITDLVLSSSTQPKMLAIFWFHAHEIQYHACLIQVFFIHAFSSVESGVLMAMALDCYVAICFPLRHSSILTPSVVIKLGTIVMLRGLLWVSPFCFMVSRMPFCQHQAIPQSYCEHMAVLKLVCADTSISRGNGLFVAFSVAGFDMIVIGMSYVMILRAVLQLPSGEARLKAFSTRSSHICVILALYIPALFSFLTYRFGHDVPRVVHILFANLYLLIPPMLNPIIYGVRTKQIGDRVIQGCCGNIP
Method in brief: as §1

[13] = target: T12, OR52W1 (Homo sapiens) (UniProt Q6IF63)
T12 sequence (whole entry): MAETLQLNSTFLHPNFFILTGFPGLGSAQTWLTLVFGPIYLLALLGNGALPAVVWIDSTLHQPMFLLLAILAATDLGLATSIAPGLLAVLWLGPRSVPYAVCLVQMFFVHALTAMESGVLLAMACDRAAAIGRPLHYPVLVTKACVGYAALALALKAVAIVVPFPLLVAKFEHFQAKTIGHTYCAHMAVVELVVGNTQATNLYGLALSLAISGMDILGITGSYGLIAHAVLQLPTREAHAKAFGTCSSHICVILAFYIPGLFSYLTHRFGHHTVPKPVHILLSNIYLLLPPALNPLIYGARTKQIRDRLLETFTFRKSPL
Method in brief: as §1

[14] = target: T13, OR56A1 (Homo sapiens) (UniProt Q8NGH5)
T13 sequence (whole entry): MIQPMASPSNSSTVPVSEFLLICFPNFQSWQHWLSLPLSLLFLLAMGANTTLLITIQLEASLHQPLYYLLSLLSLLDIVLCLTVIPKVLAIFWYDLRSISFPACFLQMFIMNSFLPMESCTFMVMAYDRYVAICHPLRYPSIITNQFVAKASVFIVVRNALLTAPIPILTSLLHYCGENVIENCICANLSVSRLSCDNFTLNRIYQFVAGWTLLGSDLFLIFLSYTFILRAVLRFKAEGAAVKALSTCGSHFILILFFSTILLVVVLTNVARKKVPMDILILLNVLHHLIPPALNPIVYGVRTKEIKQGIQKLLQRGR
Method in brief: as §1

[15] = target: T14, OR56A3 (Homo sapiens) (UniProt Q8NH54)
T14 sequence (whole entry): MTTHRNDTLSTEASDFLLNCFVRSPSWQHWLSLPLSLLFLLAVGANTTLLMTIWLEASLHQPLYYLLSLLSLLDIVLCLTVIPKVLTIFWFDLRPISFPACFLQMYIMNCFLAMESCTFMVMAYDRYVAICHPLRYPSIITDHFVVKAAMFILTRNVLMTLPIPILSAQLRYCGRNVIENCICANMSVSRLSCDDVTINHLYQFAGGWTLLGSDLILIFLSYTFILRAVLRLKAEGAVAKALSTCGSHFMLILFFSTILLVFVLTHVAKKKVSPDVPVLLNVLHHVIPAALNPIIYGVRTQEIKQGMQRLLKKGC
Method in brief: as §1

[16] = target: T15, OR56A4 (Homo sapiens) (UniProt Q8NGH8)
T15 sequence (whole entry): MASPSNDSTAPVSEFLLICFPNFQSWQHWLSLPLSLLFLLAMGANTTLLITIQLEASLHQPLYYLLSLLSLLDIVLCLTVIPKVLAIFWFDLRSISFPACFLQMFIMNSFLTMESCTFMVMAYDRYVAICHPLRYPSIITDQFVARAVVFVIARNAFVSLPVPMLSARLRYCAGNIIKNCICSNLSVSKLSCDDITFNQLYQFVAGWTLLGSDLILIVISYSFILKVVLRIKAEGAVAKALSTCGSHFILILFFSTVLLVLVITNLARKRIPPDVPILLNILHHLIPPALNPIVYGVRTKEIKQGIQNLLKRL
Method in brief: as §1

[17] = target: T16, OR56B1 (Homo sapiens) (UniProt Q8NGI3)
T16 sequence (whole entry): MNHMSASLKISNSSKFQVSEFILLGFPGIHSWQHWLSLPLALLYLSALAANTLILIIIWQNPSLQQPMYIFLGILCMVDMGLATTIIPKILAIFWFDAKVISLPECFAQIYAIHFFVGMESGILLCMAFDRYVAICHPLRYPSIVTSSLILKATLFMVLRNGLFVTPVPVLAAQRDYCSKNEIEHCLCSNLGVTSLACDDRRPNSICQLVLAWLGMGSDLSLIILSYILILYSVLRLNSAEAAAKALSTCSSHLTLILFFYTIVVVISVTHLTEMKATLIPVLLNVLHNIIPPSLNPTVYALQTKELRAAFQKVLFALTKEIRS
Method in brief: as §1

[18] = target: T17, OR56A5 (Homo sapiens) (UniProt P0C7T3)
T17 sequence (whole entry): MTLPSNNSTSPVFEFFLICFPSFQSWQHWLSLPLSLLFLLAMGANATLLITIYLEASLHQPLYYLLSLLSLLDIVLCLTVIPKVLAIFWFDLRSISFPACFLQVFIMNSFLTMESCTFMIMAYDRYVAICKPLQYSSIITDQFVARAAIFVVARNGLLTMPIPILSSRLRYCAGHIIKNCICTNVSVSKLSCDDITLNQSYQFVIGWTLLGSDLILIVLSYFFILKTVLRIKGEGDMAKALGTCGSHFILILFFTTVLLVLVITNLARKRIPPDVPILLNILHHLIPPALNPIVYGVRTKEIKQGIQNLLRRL
Method in brief: as §1

Sequence of OR52J3 (Homo sapiens) (Q8NH60 whole entry): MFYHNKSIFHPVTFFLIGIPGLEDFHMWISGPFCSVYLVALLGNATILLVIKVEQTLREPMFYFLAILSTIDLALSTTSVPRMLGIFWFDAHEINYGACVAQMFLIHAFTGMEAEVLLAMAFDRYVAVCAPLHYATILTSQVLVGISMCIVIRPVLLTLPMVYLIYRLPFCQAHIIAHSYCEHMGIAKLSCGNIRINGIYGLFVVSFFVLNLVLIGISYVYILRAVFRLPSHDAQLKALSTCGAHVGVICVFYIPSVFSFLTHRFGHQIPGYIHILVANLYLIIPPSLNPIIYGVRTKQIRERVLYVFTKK

Structure (SMILES): CCCCCC1CCCC(=O)O1 (stereo not given)
- odorant receptor agonist call [1]: inactive
- odorant receptor agonist call [2]: inactive
- odorant receptor agonist call [3]: inactive
- odorant receptor agonist call [4]: active
- odorant receptor agonist call [5]: inactive
- odorant receptor agonist call [6]: active
- odorant receptor agonist call [7]: active
- odorant receptor agonist call [8]: inactive
- odorant receptor agonist call [9]: inactive
- odorant receptor agonist call [10]: inactive
- odorant receptor agonist call [11]: active
- odorant receptor agonist call [12]: active
- odorant receptor agonist call [13]: inactive
- odorant receptor agonist call [14]: inactive
- odorant receptor agonist call [15]: inactive
- odorant receptor agonist call [16]: inactive
- odorant receptor agonist call [17]: inactive

Structure (SMILES): CCCCCC(=O)C(C)C(C)=O (stereo not given)
- odorant receptor agonist call [1]: inactive
- odorant receptor agonist call [2]: inactive
- odorant receptor agonist call [3]: inactive
- odorant receptor agonist call [4]: inactive
- odorant receptor agonist call [5]: inactive
- odorant receptor agonist call [6]: inactive
- odorant receptor agonist call [7]: inactive
- odorant receptor agonist call [8]: inactive
- odorant receptor agonist call [9]: inactive
- odorant receptor agonist call [10]: inactive
- odorant receptor agonist call [11]: inactive
- odorant receptor agonist call [12]: inactive
- odorant receptor agonist call [13]: inactive
- odorant receptor agonist call [14]: inactive
- odorant receptor agonist call [15]: inactive
- odorant receptor agonist call [16]: inactive
- odorant receptor agonist call [18]: inactive
- odorant receptor agonist call [17]: inactive

Source: the M2OR odorant receptor database
